Efflux pump inh = inhibitors of Candida antifungal efflux pumps expressed in yeast | inhibition, % at 10 µM | 0.44% of 330,000 active | S. cerevisiae Candida pump triplex, Nile Red efflux;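 active means plate passing quality check with inhibition over a set limit, or well fluorescence over plate mean plus 4 SD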;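 further: Nile Red retained in pooled yeast measured as flow cytometry median fluorescence; 0% = buffer negative control and 100% = Enniatin B positive control; higher means more Nile Red kept so more efflux inhibition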
SMARCA2 activ = activators of SMARCA2 function; MG213 cells, MMTV-luciferase reporter, dexamethasone, overnight; activation, % at 9.1 µM; 1% of 370,000 active; AID 652017; in the data active means activation above about 7.8%;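 further: 0% = vehicle wells and 100% = reference activator wells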
AHR activator = human AHR activation; AHR-responsive luciferase reporter cells, luminescence; activation, % at 5 µM; 2.5% of 320,000 active; in the data active means activation above about 47%;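 further: 0% = vehicle wells and 100% = reference agonist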
Target sequence (P35869 whole entry, looked up): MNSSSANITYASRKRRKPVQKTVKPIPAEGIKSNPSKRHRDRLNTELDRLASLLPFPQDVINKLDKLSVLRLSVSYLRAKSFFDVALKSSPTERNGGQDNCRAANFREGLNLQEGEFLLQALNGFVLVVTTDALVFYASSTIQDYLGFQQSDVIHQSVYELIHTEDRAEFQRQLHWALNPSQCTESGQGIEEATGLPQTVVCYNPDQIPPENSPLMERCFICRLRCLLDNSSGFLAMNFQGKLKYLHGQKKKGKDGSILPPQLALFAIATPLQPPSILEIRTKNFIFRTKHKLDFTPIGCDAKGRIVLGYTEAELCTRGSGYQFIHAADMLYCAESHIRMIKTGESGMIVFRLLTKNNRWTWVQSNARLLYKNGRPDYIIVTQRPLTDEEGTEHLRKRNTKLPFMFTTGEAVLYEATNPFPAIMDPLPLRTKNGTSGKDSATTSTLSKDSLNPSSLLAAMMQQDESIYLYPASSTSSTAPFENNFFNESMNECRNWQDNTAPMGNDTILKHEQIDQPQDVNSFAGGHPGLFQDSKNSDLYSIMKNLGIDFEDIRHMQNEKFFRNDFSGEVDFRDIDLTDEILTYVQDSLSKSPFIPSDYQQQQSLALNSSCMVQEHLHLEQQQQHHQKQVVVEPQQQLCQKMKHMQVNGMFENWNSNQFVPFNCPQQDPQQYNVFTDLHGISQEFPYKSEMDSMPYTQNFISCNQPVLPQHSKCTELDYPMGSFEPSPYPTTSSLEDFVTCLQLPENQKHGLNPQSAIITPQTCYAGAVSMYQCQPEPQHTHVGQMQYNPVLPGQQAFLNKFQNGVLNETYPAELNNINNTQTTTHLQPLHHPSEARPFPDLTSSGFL
TbMetRS inhib = Trypanosoma brucei MetRS inhibition; 0.4% of 360,000 active; inhibition, % at 11.9 µM; purified T. brucei MetRS, ATP depletion, Kinase-Glo luminescence; AID 624268;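 active means inhibition above a per-plate cutoff of the control wells' mean inhibition plus 3 SD, cut at about 5.5% in these data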;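 further: 0% = DMSO wells median and 100% = median of wells with control inhibitor compound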
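Material: parasite MetRS enzyme / Replication: singlicate, one well per compound / Signal: luminescence of leftover ATP / Schedule: 2 h aminoacylation at 25 °C after 15 min preincubation / Medium: HEPES-MgCl2-KCl buffer plus DTT, spermine, BSA, pyrophosphatase / Doses: 11.9 µM single point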
TAG inh = inhibitors of triacylglycerol accumulation; inhibition, % at 12.5 µM; H9c2 cells, Nile Red lipid (TAG) fluorescence; cells loaded with 200 µM oleic acid; AID 651582; 0.66% of 230,000 active;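 active means pattern-corrected inhibition of lipid staining of at least 50% with the nuclear-stain viability signal not falling by more than 50%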;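 further: 0% = DMSO wells and 100% = triacsin C control wells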
Tb MetRS conf = Trypanosoma brucei MetRS inhibition confirmed. shares compounds with TbMetRS inhib. T. brucei MetRS enzyme, luminescence (ATP depletion). inhibition, % at 11.9 µM. 93% of 1,400 active. AID 624412; in the data active means inhibition above about 7%
Jurkat tox = kills Jurkat cells in T. brucei MetRS counterscreen; shares compounds with TbMetRS inhib; Jurkat cells viability, ATP luminescence; inhibition, % at 8.3 µM; 12% of 1,400 active; AID 624413; in the data active means inhibition above about 15%;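 further: 0% = vehicle and 100% = reference inhibitor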
Tb MetRS inh FP = inhibits T. brucei methionyl tRNA synthetase in orthogonal FP test. shares compounds with TbMetRS inhib. purified T. brucei MetRS, fluorescence polarization. inhibition, % at 11.9 µM. 44% of 1,400 active. AID 651607; in the data active means inhibition above about 17%;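 further: 0% = vehicle wells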
H9c2 TAG conf = triacylglycerol accumulation inhibition, confirmation; shares compounds with TAG inh; H9c2 lipid accumulation, Nile Red fluorescence; cells loaded with 200 µM oleic acid; inhibition, % at 12.5 µM; 71% of 990 active; AID 651629;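 active means mean inhibition across replicates of 40% or more; inactive means mean inhibition below 40%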;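 further: plate controls were DMSO only wells for no effect and Triacsin C treated wells for full effect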
SMARCA2 act conf = SMARCA2 activation, confirmation screen. activation, % at 9.1 µM. 30% of 3,500 active. shares compounds with SMARCA2 activ. MG213 cells, MMTV-luciferase with dexamethasone, luminescence, overnight; MG213 cells expressing E1A, Rb sequestered; DMSO wells 0%, reference activator 100%. AID 652260;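 active means activation above its plate's cutoff, the mean activation of tested wells plus 3 SD, cut at about 7.9% in these data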
GAL4-VP16 Luc = activates GAL4-VP16 luciferase, flagging SMARCA2 activator hits; shares compounds with SMARCA2 activ; HEK293 GAL4-VP16 pG5luc reporter, luciferase luminescence; scaled: DMSO wells 0%, SAHA wells 100%; activation, % at 9.1 µM; 41% of 3,500 active; AID 686939;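 active means activation above the solvent-only control well mean plus 3 SD, averaged across control plates, cut at about 5.2% in these data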
* = called active by the depositor; . = no result given. An excerpt weighted towards active compounds, which were near 4.1% of everything screened.

SMILES	Efflux pump inh	SMARCA2 activ	AHR activator	TbMetRS inhib	TAG inh	Tb MetRS conf	Jurkat tox	Tb MetRS inh FP	others
CCN(C(=O)COC(=O)c1cc(-c2ccccc2)nc2c1c(C)nn2-c1ccc(C)cc1)C1CCS(=O)(=O)C1 (stereo not drawn)	0	0	9	-1	55*	.	.	.	H9c2 TAG conf=69*
C[C@H](O)[C@@H]1CN2CCc3c([nH]c4ccccc34)[C@@H]2C[C@@H]1N(C)C(=S)NCCc1ccccc1	.	-1	.	7.8*	.	6.7*	6	11
CCOc1ccc(-n2c(SCC(=O)Nc3ccc4c(c3)c3ccccc3n4CC)nnc2-c2cccnc2)cc1	.	0	.	.	.	.	.	.
Cc1ccc2c(c1)/C(=C/c1ccc(F)cc1)C(=O)N2	0	-2	10	0	.	.	.	.
O=c1c(Cc2ccc(Cl)cc2Cl)c(O)ccn1Cc1ccncc1	0	-4	3	27*	-3	39*	-2	27*
Cc1cccc(C(=O)O/N=C(\N)c2ccc(Br)cc2)c1	0	2	42	0	.	.	.	.
CCOC(=O)Cn1cc(CN2C(C(=O)OC)CN(Cc3ccc(OC)cc3)CCS2(=O)=O)nn1 (stereo not drawn)	.	-5	.	.	.	.	.	.
COc1ccccc1NC(=O)c1nnn(CC(=O)Nc2cccc(SC)c2)c1N	0	-4	21	6.0*	.	7.6*	-2	15
Cc1ccc(C(=O)NCCc2nc3ccccc3[nH]2)cc1[N+](=O)[O-]	0	8.6*	15	77*	.	78*	20*	59*	SMARCA2 act conf=-3;GAL4-VP16 Luc=-1
O=C(NCCNc1ccnc2cc(Cl)ccc12)c1ccccc1F	0	-2	2	8.7*	.	13*	47*	10
NNC(=O)c1cn2ccccc2n1	0	0	2	0	.	.	.	.
O=C(CCn1nnc2ccccc21)N1CCN(c2ccccc2F)CC1	.	0	.	.	.	.	.	.
CCCc1cc(N2CCCC2)n2nc(C)c(-c3ccccc3)c2n1	0	1	4	0	66*	.	.	.	H9c2 TAG conf=41*
COc1cccc(NC(=O)C(C#N)Cc2ccncc2)c1 (stereo not drawn)	0	-1	7	16*	.	1	3	3
O=C(NNc1cc(Cl)cc(Cl)c1)c1cccs1	0	-1	1	25*	-12	56*	-3	30*
CC1CC2(C)Oc3ccccc3CC2C(C)C1CNCCCN(C)C (stereo not drawn)	0	2	-6	-2	82*	.	.	.	H9c2 TAG conf=44*
O=C(Nc1ccc(F)c(F)c1)c1ccc(-n2cncn2)c([N+](=O)[O-])c1	0	-2	-3	37*	6	58*	13	29*
C[C@H](O)[C@@H]1CN2CCc3ccc(-c4ccc5c(c4)OCO5)cc3[C@@H]2C[C@@H]1N(C)Cc1cc(Cl)cc(Cl)c1	.	1	.	.	.	.	.	.
O=C(COc1ccccc1)Nc1cccc(-c2nc3ccccc3[nH]2)c1	0	9.2*	79*	21*	1	43*	4	26*	SMARCA2 act conf=6;GAL4-VP16 Luc=4
C#CCN1CC(N(C)CCOC(=O)CSc2ccccc2)CS1(=O)=O (stereo not drawn)	.	-5	.	.	.	.	.	.
COC(=O)[C@]12C[C@H](CC(=O)NCc3ccc(C)o3)C(=O)N(Cc3ccc(Cl)cc3Cl)C1=C[C@H](C1CCCC1)O[C@@H]2C	.	-5	.	.	.	.	.	.
CC(C)N1Cc2nnn(Cc3ccccc3)c2-c2cc(F)ccc2S1(=O)=O	.	-3	.	.	.	.	.	.
O=C(Cc1ccccc1)NC(Nc1cccc2ccccc12)C(Cl)(Cl)Cl (stereo not drawn)	0	1	25	-1	58*	.	.	.	H9c2 TAG conf=1
CCOc1ccc(CC2c3cc(OCC)c(OCC)cc3CCN2C(=O)c2cc(OC)c(OC)c(OC)c2)cc1OCC (stereo not drawn)	0	-1	0	0	62*	.	.	.	H9c2 TAG conf=36
C/C(=N\NC(=O)c1cc(-c2ccccc2)nc2ccccc12)c1ccc(Cl)cc1	.	2	.	.	.	.	.	.
SMILES	Efflux pump inh	SMARCA2 activ	AHR activator	TbMetRS inhib	TAG inh	Tb MetRS conf	Jurkat tox	Tb MetRS inh FP	others
COc1cc(CNCc2ccccn2)ccc1OCc1ccc(Cl)cc1Cl	1	-2	8	9.9*	7	17*	15	12
Cc1ccc(NC(=O)C(=O)NCc2ccc(/C=C(/C#N)C(=O)NCc3cccnc3)o2)cc1	0	-5	4	0	.	.	.	.
Nc1c(C(=O)NCc2ccccc2)sc2nc(N3CCOCC3)c3c(c12)CCCC3	0	2	-15	-1	55*	.	.	.	H9c2 TAG conf=42*
CCCn1c(N2CCN(CC(=O)c3c(C)n(C)c4ccccc34)CC2)nc2c1c(=O)[nH]c(=O)n2C	1	0	-1	-1	-4	.	.	.
CCCCOCCCNc1ncnc2c1[nH]c1ccccc12	0	-6	22	93*	.	106*	44*	95*
Cc1cnc(C(=O)Nc2c(-c3ccccc3)[nH][nH]c2=O)cn1	.	-4	.	-1	.	.	.	.
CCCC(=O)Nc1nc2ccc(OCC)cc2s1	0	1	20	0	15	.	.	.
CS(=O)(=O)N(CC(=O)Nc1ccc2c(c1)OCO2)Cc1ccc(Cl)cc1	0	2	65*	14*	1	23*	3	8
CN(C)CCNC(=O)c1ccc(COc2ccc(Cl)cc2Cl)cc1	0	8.0*	-1	9.7*	29	16*	27*	13	SMARCA2 act conf=10*;GAL4-VP16 Luc=1
CCn1ncc(/C=N/NC(=O)c2ccc3c(c2)OCO3)c1C	0	4	31	0	7	.	.	.
CCc1nnc(N/N=C\c2ccc(OC(C)=O)c(OC)c2)n1N	0	8.6*	2	6.6*	.	4	4	4	SMARCA2 act conf=-2;GAL4-VP16 Luc=2
CN1C(=O)c2cc(NC(=O)Nc3ccccc3)ccc2OC[C@H]2O[C@@H](CC(=O)NCc3ccc(-c4ccccc4)cc3)CC[C@@H]21	.	-4	.	.	.	.	.	.
COC(=O)c1cc2c(c3c4cc(OC)ccc4n(S(=O)(=O)c4ccc(OC)cc4)c13)C(=O)N(Cc1ccccc1OC)C2	.	-3	.	.	.	.	.	.
COC(=O)[C@]12C[C@H](CC(=O)NCCC(C)C)C(=O)N(Cc3ccco3)C1=C[C@H](C(C)C)O[C@@H]2C1CC1	.	-2	.	.	.	.	.	.

Source: PubChem (several laboratories)
